Screens deposited in PubChem by Broad Institute.
An excerpt weighted towards active compounds, which were near 5.8% of everything screened.
IDH1 R132H inh – inhibitors of human IDH1 R132H; IDH1 R132H reductase, diaphorase/resazurin fluorescence, 60 min; 70,000 tested, 0.18% active; AID 624101; inhibition, % at 10 µM; in the data active = inhibition above about 34%;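 also: 0% = DMSO and 100% = no enzyme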
Target sequence (O75874 whole entry R132H): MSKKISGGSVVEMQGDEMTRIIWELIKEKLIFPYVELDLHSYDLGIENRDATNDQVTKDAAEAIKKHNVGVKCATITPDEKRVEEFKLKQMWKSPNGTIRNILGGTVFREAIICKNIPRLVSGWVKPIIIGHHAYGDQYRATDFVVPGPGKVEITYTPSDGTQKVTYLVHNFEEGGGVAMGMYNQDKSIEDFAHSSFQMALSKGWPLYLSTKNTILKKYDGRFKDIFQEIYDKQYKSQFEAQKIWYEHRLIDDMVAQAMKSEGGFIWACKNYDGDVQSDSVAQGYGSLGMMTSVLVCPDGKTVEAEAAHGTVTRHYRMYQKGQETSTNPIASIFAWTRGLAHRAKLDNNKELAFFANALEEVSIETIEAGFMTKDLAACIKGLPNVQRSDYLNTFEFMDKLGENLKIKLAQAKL
KDM4C inh – KDM4C (human) demethylase inhibition; 96,000 tested, 0.15% active; Q9H3R0; inhibition, % at 12.5 µM; GST-KDM4C 2-372, H3K9me3 peptide, LANCE TR-FRET;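 active = mean replicate inhibition above about 25%, with at least 55% of replicates also reaching it, limit read from the data, passing the limit was not always enough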
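Material: GST-tagged GASC-1 (JMJD2C) catalytic fragment, aa 2-372. Input: enzyme final amount 10 nM. Medium: HEPES buffer, pH 7.5, plus ascorbate. Reagent: H3K9me3 peptide substrate, Fe(II), 2-oxoglutarate. Doses: single dose. Times: reaction 30 min RT, detection step 1 h RT. Measured by: LANCE TR-FRET. Evaluation: Fall in 671/618 emission ratio as inhibition.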
T cruzi growth – inhibitors of T. cruzi proliferation; T. cruzi beta-gal in NIH3T3, GalScreen luminescence, 90 h; inhibition, % at 8.34 µM; 77,000 tested, 5.9% active;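 active = mean inhibition above about 93%, with at least 55% of replicates each passing it, limit read from the data, passing the limit was not always enough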
Pf Dd2 inh – blocks growth of Plasmodium falciparum Dd2 parasites; P. falciparum Dd2 growth, SYBR Green, 72 h; stronger effect = lower value; activity change, % at 10 µM; 94,000 tested, 2.3% active; AID 1159554; in the data active = activity change below about -80%
* marks the source's active call; other numbers are inactive results.

For Clc1snnc1CN1CCOCC1 the results were IDH1 R132H inh 0.3.
Screening COc1cc2c(c(O)c1CO)C(=O)CCC2O (centres undefined) returned IDH1 R132H inh 0.2.
For COc1ccc2c3c([nH]c2c1)[C@H](CO)N(Cc1ccccc1F)CC31CN(C(=O)C2CCC2)C1 the results were KDM4C inh 22.6 and Pf Dd2 inh -93.3*.
Screening C[C@@H]1CCCCO[C@H](CN(C)CC2CCCCC2)[C@H](C)CN([C@@H](C)CO)C(=O)c2cc(NC(=O)Nc3cccc4ccccc34)ccc2O1 returned KDM4C inh -0.2, T cruzi growth 120.7 and Pf Dd2 inh -88.1*.
Screening Cc1ccc(-c2nc3ccccc3s2)cc1NC(=O)COc1ccc(Br)cc1 returned IDH1 R132H inh -0.1.
For CN(CC(=O)Nc1cc(Cl)ccc1O)S(=O)(=O)c1ccc(Cl)cc1 the results were IDH1 R132H inh 0.2.
Screening C[C@@H]1CN([C@@H](C)CO)C(=O)c2cc(C#Cc3ccccc3)cnc2O[C@H]1CN(C)CC1CCOCC1 returned IDH1 R132H inh 24.8, KDM4C inh 34.9*, T cruzi growth 1.3 and Pf Dd2 inh -36.2.
COc1ccc2c3c([nH]c2c1)[C@H](CO)N(S(=O)(=O)c1ccc(C)cc1)CC31CN(Cc2ccccc2)C1 was read as KDM4C inh -0.6 and Pf Dd2 inh -87.3*.
Screening COc1cccc(-c2cccc(-c3nc(C(=O)Nc4ccc(-c5ccccc5)cc4)cc4c3[C@@H](CCO)N(S(=O)C(C)(C)C)C4)c2)c1 (some centres undefined) returned KDM4C inh -2.9 and Pf Dd2 inh -84.2*.
Screening CCS(=O)(=O)N(C)C1c2cc(C#N)ccc2OC(C)(C)C1O (centres undefined) returned IDH1 R132H inh 0.6.
Screening COc1cccc(-c2ccc3c(c2)[C@@H]2[C@@H](CCN2C(=O)C2CCCC2)[C@H](CO)N3)c1 returned KDM4C inh -3.4 and Pf Dd2 inh -86.3*.
`C[C@H]1C(=O)N2c3ccccc3[C@@]3(O)C[C@@H]4C(=O)N[C@@](C)(c5nc6ccccc6c(=O)n54)N1[C@@H]23` gave IDH1 R132H inh -0.5.
For C[C@H](CO)N1C[C@H](C)[C@@H](CN(C)Cc2ccc(-c3ccccc3)cc2)OCc2ccccc2-c2c(n(C)c3ccccc23)C1=O the results were KDM4C inh -3.3 and Pf Dd2 inh -91.6*.
`CC(C)CC#Cc1ccc2c(c1)O[C@@H](CN(C)Cc1cncnc1)[C@H](C)CN([C@@H](C)CO)S2(=O)=O` gave IDH1 R132H inh -0.1, KDM4C inh 1.9, T cruzi growth 81.7 and Pf Dd2 inh -35.8.
`COC(=O)CCCCCCC(=O)N/N=C/c1cccc(O)c1O` gave IDH1 R132H inh -0.4.
Screening C[C@@H]1CCCCO[C@H](CN(C)C(=O)Nc2ccc(C(F)(F)F)cc2)[C@@H](C)CN([C@H](C)CO)C(=O)c2cc(NC(=O)c3ccncc3)ccc2O1 returned T cruzi growth 46.3 and Pf Dd2 inh -26.4.
For O=C(N/N=C/c1cccc(O)c1)c1ccccn1 the results were IDH1 R132H inh -0.1.
For O=C(CC1Sc2ccc(Cl)cc2NC1=O)Nc1ccc([N+](=O)[O-])cc1 (centres undefined) the results were IDH1 R132H inh 0.6.
`COc1ccc2c3c(n(C)c2c1)[C@@H](CO)N(C(=O)C1CC1)CC31CN(C(=O)Nc2cccc(F)c2)C1` gave KDM4C inh -1.9 and Pf Dd2 inh -87.5*.
`C[C@H](CO)N1C[C@H](C)[C@H](CN(C)Cc2ccc(-c3ccccc3)cc2)OCc2ccccc2-c2c(n(C)c3ccccc23)C1=O` gave KDM4C inh -0.6 and Pf Dd2 inh inconclusive.
COc1ccc2c3c(n(C)c2c1)[C@H](CO)N(Cc1ccccc1)CC31CCN(C(=O)C2CC2)CC1 was read as KDM4C inh -2.3 and Pf Dd2 inh -83.1*.
COC(=O)c1nnn(CC(=O)N(Cc2ccccc2)c2ccc(Br)cc2)c1C(=O)OC was read as IDH1 R132H inh 0.3.
Screening CCOc1ccc(-c2nnc(SCC(=O)c3ccccc3N)n2C)cc1 returned IDH1 R132H inh 2.1.
Screening Cc1ccc(S(=O)(=O)N(C)C[C@@H]2OCCCC[C@@H](C)Oc3ccc(NC(=O)Cc4ccccc4)cc3C(=O)N([C@H](C)CO)C[C@@H]2C)cc1 returned KDM4C inh -1.1, T cruzi growth 52.5 and Pf Dd2 inh -81.5*.
`C[C@@H]1CN([C@@H](C)CO)C(=O)Cc2cc(NC(=O)Nc3ccc(C(F)(F)F)cc3)ccc2O[C@@H]1CN(C)CC1CC1` gave KDM4C inh -3.2, T cruzi growth 69.8 and Pf Dd2 inh -83.2*.
`COc1ccc(C(=O)CSc2nnc(-c3ccccc3)n2-c2ccc(Br)cc2)cc1` gave IDH1 R132H inh -0.1.
For C[C@@H]1CCCCO[C@H](CN(C)CC2CC2)[C@H](C)CN([C@H](C)CO)C(=O)c2cc(NC(=O)C3CCCCC3)ccc2O1 the results were KDM4C inh -1.4, T cruzi growth 89.0 and Pf Dd2 inh -82.6*.
For COc1ccc(NC(=O)Nc2ccc3c(c2)C(=O)N([C@@H](C)CO)C[C@@H](C)[C@@H](CN(C)Cc2ccc4c(c2)OCO4)OCCCC[C@@H](C)O3)cc1 the results were IDH1 R132H inh 3.7, KDM4C inh 1.5, T cruzi growth 85.3 and Pf Dd2 inh -83.0*.
C[C@@H]1CN([C@@H](C)CO)C(=O)c2c(c3ccccc3n2C)-c2ccccc2CO[C@H]1CN(C)Cc1ccc2c(c1)OCO2 was read as KDM4C inh -0.5 and Pf Dd2 inh -82.9*.
Screening C[C@@H](O)[C@@H](O)[C@@H](O)C/C=N/NC(=O)c1cccc(C(=O)NO)c1 returned IDH1 R132H inh -0.2.
Screening COc1ccc(S(=O)(=O)N(CC(=O)O)c2ccc(F)cc2)cc1 returned IDH1 R132H inh 0.0.
`C[C@@H]1CN([C@H](C)CO)C(=O)c2cccc(NC(=O)C3CCCCC3)c2O[C@H]1CN(C)Cc1ccc(C(=O)Nc2ccccc2N)cc1` gave KDM4C inh -3.6, T cruzi growth 75.9 and Pf Dd2 inh -85.5*.
Cc1noc(C)c1NC(=O)Nc1ccc2c(c1)C(=O)N([C@H](C)CO)C[C@H](C)[C@@H](CN(C)S(=O)(=O)c1ccc(Cl)cc1)OCCCC[C@@H](C)O2 was read as IDH1 R132H inh -1.8, T cruzi growth 3.1 and Pf Dd2 inh -10.5.
`COc1ccc(NC(=O)Nc2ccc3c(c2)C(=O)N([C@@H](C)CO)C[C@H](C)[C@H](CN(C)C(=O)Nc2ccc(OC)cc2)OCCCC[C@@H](C)O3)cc1` gave IDH1 R132H inh 0.1, KDM4C inh 1.9 and Pf Dd2 inh -71.3.
`COc1ccc(NC(=O)Nc2ccc3c(c2)C(=O)N([C@H](C)CO)C[C@@H](C)[C@@H](CN(C)S(=O)(=O)c2cccs2)OCCCC[C@@H](C)O3)cc1` gave IDH1 R132H inh -2.3, KDM4C inh -2.6 and Pf Dd2 inh -44.2.
C[C@H]1CCCCO[C@H](CN(C)Cc2ccc(Cl)c(Cl)c2)[C@@H](C)CN([C@@H](C)CO)C(=O)c2cc(NC(=O)Nc3ccc4c(c3)OCO4)ccc2O1 was read as KDM4C inh -1.9, T cruzi growth 68.3 and Pf Dd2 inh -56.4.
For C[C@@H]1CN([C@H](C)CO)C(=O)c2cc(NC(=O)c3ccccc3)ccc2O[C@@H](C)CCCCO[C@@H]1CN(C)S(=O)(=O)c1ccc(Cl)cc1 the results were IDH1 R132H inh 0.6, KDM4C inh 0.4, T cruzi growth 94.5 and Pf Dd2 inh -82.4*.
For O=S(=O)(c1ccccc1)N1CCCCN2[C@@H](CO)[C@@H](c3ccc(-c4ccccc4)cc3)[C@@H]2C1 the results were KDM4C inh 1.1, T cruzi growth 80.8 and Pf Dd2 inh -44.4.
Screening C[C@H]1CCCCO[C@@H](CN(C)CC2CCCCC2)[C@@H](C)CN([C@@H](C)CO)C(=O)c2cc(NC(=O)Nc3ccccc3)ccc2O1 returned IDH1 R132H inh -1.0, KDM4C inh -0.6, T cruzi growth 89.9 and Pf Dd2 inh -83.1*.
`Cc1ccccc1NC(=O)CSc1n[nH]c(-c2ccncc2)n1` gave IDH1 R132H inh 0.5.
